Assay results pooled from the literature.
Each line is one published result; the experiments were not run side by side.
CHRM3: Muscarinic acetylcholine receptor M3 (CHRM3, Homo sapiens, UniProt P20309)
PIK3CG: Phosphatidylinositol 4,5-bisphosphate 3-kinase catalytic subunit gamma isoform (PIK3CG, Homo sapiens, UniProt P48736)
PTGS2: Prostaglandin G/H synthase 2 (PTGS2, Homo sapiens, UniProt P35354)
Inositol-tetrakisphosphate 1-kinase: Inositol-tetrakisphosphate 1-kinase (Homo sapiens, UniProt Q13572)

| SMILES | target | test | setting | IC50 [µM] |
| --- | --- | --- | --- | --- |
| O=C(CCNC(=O)CNC(=O)CC(c1ccccc1)(c1ccccc1)c1ccccc1)NCC1CCN(Cc2ccc(F)cc2)CC1 | CHRM3 | ligand displacement, radioligand | cell membranes | 15.1 |
| CN(C)C(=O)c1cc2cnc(Nc3cccc4c(=O)cc(N5CCOCC5)oc34)nc2n1C1CCCC1 | PIK3CG | enzyme activity, inhibitor, radiometric |  | 1.42 |
| NS(=O)(=O)c1ccc(-n2nc(-c3nnc(S)o3)cc2-c2ccccc2)cc1 | PTGS2 | enzyme activity, inhibitor |  | 3.73 |
| Cc1ccc(CN2C(=O)C(=Nc3cccc(Cl)c3)c3ccccc32)cc1 | PIK3CG | enzyme activity, inhibitor, ADP detection |  | 0.00111 |
| Nc1ncnc2c1ncn2C1CCCC1 | Inositol-tetrakisphosphate 1-kinase | enzyme activity, inhibitor |  | 0.026 |
| NC(=O)C1CN(C(=O)CCl)c2ccccc2O1 (centres unmarked) | Creatine kinase U-type, mitochondrial (CKMT1A, Homo sapiens, UniProt P12532) | enzyme activity, inhibitor, ADP detection | pH 8.5 | 3 |
| Nc1ncnc2c1cnn2C1CCCCC1 | Inositol-tetrakisphosphate 1-kinase | enzyme activity, inhibitor |  | 3.2 |
| CN(C)C(=O)c1cc2cnc(Nc3ccc(-c4cccc5c(=O)cc(N6CCOCC6)oc45)cc3)nc2n1C1CCCC1 | PIK3CG | enzyme activity, inhibitor, radiometric |  | > 10 |
| O=C1Nc2ccccc2C1=Nc1ccccc1I | PIK3CG | enzyme activity, inhibitor, ADP detection |  | 0.00388 |
| CN(C)C(=O)c1cc2cnc(Nc3ccc4c(=O)cc(N5CCOCC5)oc4c3)nc2n1C1CCCC1 | PIK3CG | enzyme activity, inhibitor, radiometric |  | 0.461 |
| Nc1ncnc2c1ncn2[C@@H]1O[C@H](CO)[C@@H](O)[C@@H]1F | Inositol-tetrakisphosphate 1-kinase | enzyme activity, inhibitor |  | 0.86 |
| O=C(CCNC(=O)CNC(=O)CC(c1ccccc1)(c1ccccc1)c1ccccc1)NC[C@@H]1CCCN(Cc2ccc(F)nc2)C1 | CHRM3 | ligand displacement, radioligand | cell membranes | 8.2 |
| CC(C)N(CCC(=O)c1ccc2ccccc2c1)Cc1ccccc1 | Retinal dehydrogenase 2 (ALDH1A2, Homo sapiens, UniProt O94788) | enzyme activity, inhibitor, fluorescence | 15 min, pH 7.5 | < 10 |
| CN(C)C(=O)c1cc2cnc(Nc3cncc(-c4ccc5c(=O)cc(N6CCOCC6)oc5c4)c3)nc2n1C1CCCC1 | PIK3CG | enzyme activity, inhibitor, radiometric |  | 1.2 |
| O=C1C(=Nc2ccccc2I)c2ccccc2N1Cc1cccc(Cl)c1 | PIK3CG | enzyme activity, inhibitor, ADP detection |  | 0.00407 |
| COc1ccc(-c2oc3cc(Nc4ncc5cc(C(=O)N(C)C)n(C6CCCC6)c5n4)ccc3c(=O)c2F)cc1 | PIK3CG | enzyme activity, inhibitor, radiometric |  | > 10 |

| SMILES | target | test | setting | IC50 [µM] |
| --- | --- | --- | --- | --- |
| c1ccc(COc2[nH]cnc3ncnc2-3)cc1 | Inositol-tetrakisphosphate 1-kinase | enzyme activity, inhibitor |  | 5.3 |
| NS(=O)(=O)c1ccc(-n2nc(C(=O)NN3C(=O)c4ccccc4C3=O)cc2-c2ccccc2)cc1 | PTGS2 | enzyme activity, inhibitor |  | 2.64 |
| CN(C)C(=O)c1cc2cnc(Nc3ccc(-c4ccc5c(=O)cc(N6CCOCC6)oc5c4)cc3)nc2n1C1CCCC1 | PIK3CG | enzyme activity, inhibitor, radiometric |  | 3.39 |
| O=C1Nc2ccccc2/C1=N/c1ccccc1Br | PIK3CG | enzyme activity, inhibitor, ADP detection |  | 0.176 |
| COc1cc(C=NNC(=O)c2cc(-c3ccccc3)n(-c3ccc(S(N)(=O)=O)cc3)n2)cc(OC)c1OC | PTGS2 | enzyme activity, inhibitor |  | 2.69 |
| COc1cc(N=C2C(=O)Nc3ccccc32)cc(OC)c1 | PIK3CG | enzyme activity, inhibitor, ADP detection |  | 0.00786 |
| NS(=O)(=O)c1ccc(-n2nc(C(=O)NN=Cc3ccc(O)cc3)cc2-c2ccccc2)cc1 | PTGS2 | enzyme activity, inhibitor |  | 1.42 |
| O=C1C(=Nc2ccccc2Br)c2ccccc2N1Cc1ccccc1 | PIK3CG | enzyme activity, inhibitor, ADP detection |  | 0.0076 |
| CC(=NNC(=O)c1cc(-c2ccccc2)n(-c2ccc(S(N)(=O)=O)cc2)n1)c1ccc(Br)cc1 | PTGS2 | enzyme activity, inhibitor |  | 1.25 |
| Nc1ncnc2c1ncn2[C@@H]1O[C@H](CO)C[C@H]1O | Inositol-tetrakisphosphate 1-kinase | enzyme activity, inhibitor |  | 3.1 |
| CC(C)c1cccc(C(C)C)c1N=C1C(=O)N(Cc2ccccc2)c2ccccc21 | PIK3CG | enzyme activity, inhibitor, ADP detection |  | 0.00168 |
| CN(C)C(=O)c1cc2cnc(Nc3cc(C(=O)O)cc(-c4ccc5c(=O)cc(N6CCOCC6)oc5c4)c3)nc2n1C1CCCC1 | PIK3CG | enzyme activity, inhibitor, radiometric |  | 17.3 |
| Nc1ncnc2c1ncn2C1CCCO1 (centres unmarked) | Inositol-tetrakisphosphate 1-kinase | enzyme activity, inhibitor, ADP detection |  | 0.92 |
| C=C(F)C(=O)N1CCN(c2nc(OC[C@@H]3CCCN3C)nc3c2CCN(c2cccc4cccc(Cl)c24)C3)C[C@@H]1CC#N | GTPase NRas (NRAS, Homo sapiens, UniProt P01111, C181S/C186S/G12C) | enzyme activity, inhibitor |  | 0.747 |
| O=C1C(=Nc2ccccc2I)c2ccccc2N1Cc1ccc(Br)cc1 | PIK3CG | enzyme activity, inhibitor, ADP detection |  | 0.0058 |
| CN(C)C(=O)c1cc2cnc(Nc3ccc4c(=O)cc(N5CCNCC5)oc4c3)nc2n1C1CCCC1 | PIK3CG | enzyme activity, inhibitor, radiometric |  | 6.93 |
